From ChEMBL document CHEMBL1125563, “Selective, centrally acting serotonin 5-HT2 antagonists. 1. 2- and 6-substituted 1-phenyl-3-(4-piperidinyl)-1H-indoles” (J Med Chem, 1992)
pIC50: −log10 of the molar value.

Legend:
[1] = target: T1, Adrenergic receptor alpha-1 (Rattus norvegicus, UniProt P15823+P23944+P43140); assay: Displacement of [3H]prazosin from Alpha-1 adrenergic receptor of whole rat brain membranes; assay type: cell membranes, Membrane
T1 sequence (P15823 whole entry): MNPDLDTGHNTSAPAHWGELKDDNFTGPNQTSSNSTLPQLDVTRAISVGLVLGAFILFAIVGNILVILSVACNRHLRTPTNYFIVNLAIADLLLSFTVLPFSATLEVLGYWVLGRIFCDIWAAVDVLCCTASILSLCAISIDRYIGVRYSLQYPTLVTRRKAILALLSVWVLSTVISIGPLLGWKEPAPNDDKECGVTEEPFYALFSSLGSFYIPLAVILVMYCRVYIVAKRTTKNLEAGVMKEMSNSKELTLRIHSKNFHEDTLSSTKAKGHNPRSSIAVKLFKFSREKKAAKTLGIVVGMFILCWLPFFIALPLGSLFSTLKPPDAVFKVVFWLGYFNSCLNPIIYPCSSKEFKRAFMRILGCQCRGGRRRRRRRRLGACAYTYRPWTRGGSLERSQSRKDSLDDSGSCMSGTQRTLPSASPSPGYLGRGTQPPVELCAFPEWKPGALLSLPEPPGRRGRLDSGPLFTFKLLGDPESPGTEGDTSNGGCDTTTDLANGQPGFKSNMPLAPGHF
T1 sequence (P23944 whole entry): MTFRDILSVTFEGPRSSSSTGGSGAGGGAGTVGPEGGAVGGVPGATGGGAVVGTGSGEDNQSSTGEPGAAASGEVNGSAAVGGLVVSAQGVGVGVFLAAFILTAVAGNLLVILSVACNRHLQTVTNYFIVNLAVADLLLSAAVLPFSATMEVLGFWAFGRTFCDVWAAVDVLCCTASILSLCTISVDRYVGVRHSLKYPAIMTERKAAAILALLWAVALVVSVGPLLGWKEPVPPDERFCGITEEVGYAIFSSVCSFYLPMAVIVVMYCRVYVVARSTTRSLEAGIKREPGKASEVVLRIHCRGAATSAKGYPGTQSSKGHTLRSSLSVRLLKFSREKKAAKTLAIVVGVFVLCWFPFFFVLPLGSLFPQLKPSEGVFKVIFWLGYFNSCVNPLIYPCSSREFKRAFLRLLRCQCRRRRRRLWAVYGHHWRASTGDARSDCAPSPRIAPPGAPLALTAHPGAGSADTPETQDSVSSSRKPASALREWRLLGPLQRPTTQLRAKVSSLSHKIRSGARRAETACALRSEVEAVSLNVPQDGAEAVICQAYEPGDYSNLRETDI
T1 sequence (P43140 whole entry): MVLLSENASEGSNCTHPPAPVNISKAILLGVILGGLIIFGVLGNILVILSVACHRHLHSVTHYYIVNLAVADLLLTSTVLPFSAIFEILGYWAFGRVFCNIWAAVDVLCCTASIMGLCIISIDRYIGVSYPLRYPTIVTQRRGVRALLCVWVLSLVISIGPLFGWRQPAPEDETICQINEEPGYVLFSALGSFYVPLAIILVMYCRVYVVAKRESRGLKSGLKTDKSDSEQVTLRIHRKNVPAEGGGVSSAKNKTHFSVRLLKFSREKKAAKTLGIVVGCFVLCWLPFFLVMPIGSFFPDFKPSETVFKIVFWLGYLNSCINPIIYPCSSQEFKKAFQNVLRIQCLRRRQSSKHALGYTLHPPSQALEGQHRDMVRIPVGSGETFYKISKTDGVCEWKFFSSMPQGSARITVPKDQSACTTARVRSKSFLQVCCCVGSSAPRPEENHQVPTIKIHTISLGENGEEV
Procedure, shortened: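 α1 adrenoceptor binding measured as displacement of [3H]prazosin from whole rat brain membranes. Five test-drug concentrations spanning three decades in triplicate, two full curves; IC50 from log concentration-effect curves, logarithmic mean of at least two determinations.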

[2] = species on record: Mus musculus; assay: Compound was evaluated for the inhibition of isolation-induced aggression at a threshold of 180 seconds; assay type: functional
Procedure, shortened: (§1)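 Isolated male NMRI mice (3 weeks) trained to attack a nonaggressive intruder of the same strain; only mice with attack latency <25 s included. Pretested just before dosing and 2 h after sc test substance; observation maximum 180 s; at least eight mice per dose.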

[3] = species on record: Mus musculus; assay: Compound was evaluated for the inhibition of isolation-induced aggression at a threshold of, 90 seconds; assay type: functional; procedure, shortened: as §1
[4] = test system: Rattus norvegicus; assay: Compound was evaluated for the inhibition of quipazine-induced head twitches after 2 h (administered subcutaneously); 0.064-0.18; assay type: functional; conditions: sc
[5] = test system: Rattus norvegicus; assay: Compound was evaluated for the inhibition of quipazine-induced head twitches after 24 hr (administered subcutaneously); 0.017-0.16; assay type: functional; conditions: sc
[6] = test system: Rattus norvegicus; assay: Compound was evaluated for the inhibition of quipazine-induced head twitches after 24 hr (administered perorally); 0.026-0.12; assay type: functional; conditions: po
[7] = test system: Rattus norvegicus; assay: Compound was evaluated for the inhibition of pergolide-induced reactions after 2 hr (administered subcutaneously); assay type: functional; conditions: sc
Procedure, shortened: (§2)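 Male Wistar rats with unilateral 6-OHDA lesions; test drug sc 2 h before pergolide (0.05 µmol/kg sc) to induce contralateral circling. Effect of each dose expressed as percent of mean of control sessions 1 week before and 1 week after, per rat; at least four rats per dose; ED50 by log-probit analysis.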

[8] = target: Serotonin 2 (5-HT2) receptor (Rattus norvegicus, UniProt P30994+P08909+P14842); assay: Displacement of [3H]ketanserin from 5-hydroxytryptamine 2 receptor from rat cortical membranes.; assay type: cell membranes, Membrane
Procedure, shortened: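 [3H]ketanserin displacement from rat cortical membranes (5-HT2). Five concentrations across three decades in triplicate, two full curves; IC50 estimated on a log-concentration scale, given as logarithmic mean of at least two determinations.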

[9] = target: D(2) dopamine receptor (Rattus norvegicus, UniProt P61169); assay: Displacement of [3H]-spiperone from Dopamine receptor D2 from rat striatal membranes; assay type: cell membranes, Membrane
Procedure, shortened: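 [3H]spiperone displacement from rat striatal membranes (D2). Five test-drug concentrations over three decades, in triplicate, two full curves; IC50 from log concentration-effect curves, reported as logarithmic mean of at least two determinations.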

[10] = test system: Rattus norvegicus; assay: Compound was evaluated for the inhibition of quipazine-induced head twitches after 24 hr (administered subcutaneously); 0.0089-0.12; assay type: functional; conditions: sc
[11] = test system: Rattus norvegicus; assay: Compound was evaluated for the inhibition of quipazine-induced head twitches after 24 hr (administered perorally); 0.017-0.18; assay type: functional; conditions: po
[12] = test system: Rattus norvegicus; assay: Compound was evaluated for the inhibition of quipazine-induced head twitches after 2 hr (administered subcutaneously); 0.0027-0.073; assay type: functional; conditions: sc
[13] = species on record: Mus musculus; assay: Compound was evaluated for the inhibition of isolation-induced aggression at a threshold of 180 seconds; 4.4-13; assay type: functional; procedure, shortened: as §1
[14] = species on record: Mus musculus; assay: Compound was evaluated for the inhibition of isolation-induced aggression at a threshold of, 90 seconds; 3.7-9.4; assay type: functional; procedure, shortened: as §1
[15] = test system: Rattus norvegicus; assay: Compound was evaluated for the inhibition of quipazine-induced head twitches after 2 hr (administered subcutaneously); 0.022-0.056; assay type: functional; conditions: sc
[16] = test system: Rattus norvegicus; assay: Compound was evaluated for the inhibition of quipazine-induced head twitches after 24 hr (administered subcutaneously); 0.014-0.066; assay type: functional; conditions: sc
[17] = test system: Rattus norvegicus; assay: Compound was evaluated for the inhibition of quipazine-induced head twitches after 24 hr (administered perorally); 0.020-0.078; assay type: functional; conditions: po
[18] = test system: Rattus norvegicus; assay: Compound was evaluated for the inhibition of pergolide-induced reactions after 2 hr (administered subcutaneously); 1.5-8.9; assay type: functional; conditions: sc; procedure, shortened: as §2

Chain of D(2) dopamine receptor (P61169 whole entry): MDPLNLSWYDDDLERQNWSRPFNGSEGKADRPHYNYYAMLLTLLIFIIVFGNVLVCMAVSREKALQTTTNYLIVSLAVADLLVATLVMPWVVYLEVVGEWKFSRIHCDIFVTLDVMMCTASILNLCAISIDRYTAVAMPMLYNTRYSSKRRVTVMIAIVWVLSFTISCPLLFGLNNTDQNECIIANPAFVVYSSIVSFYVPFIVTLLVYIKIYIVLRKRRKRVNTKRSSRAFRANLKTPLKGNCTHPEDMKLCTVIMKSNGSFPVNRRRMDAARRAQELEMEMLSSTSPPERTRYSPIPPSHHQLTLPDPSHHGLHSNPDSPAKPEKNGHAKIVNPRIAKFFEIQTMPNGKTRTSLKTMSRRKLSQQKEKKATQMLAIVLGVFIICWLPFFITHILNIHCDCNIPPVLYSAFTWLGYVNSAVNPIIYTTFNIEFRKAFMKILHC

Row | SMILES | IC50 [1] | IC50 [8] | pIC50 [9] | further results
1 | O=C1NCCN1CCN1CCC(c2cn(-c3ccc(F)cc3)c3cc(C(F)(F)F)ccc23)CC1 | 33 nM | 1.7 nM | 6.59 | 
2 | Cc1ccc2c(C3CCN(CCNC(=O)N(C)C)CC3)cn(-c3ccc(F)cc3)c2c1 | 22 nM | 2.6 nM | 7.42 | 
3 | CC(C)N1CCN(CCN2CCC(c3c[nH]c4cc(Cl)ccc34)CC2)C1=O | 34 nM | 66 nM | 6.70 | 
4 | CN(C)C(=O)NCCN1CCC(c2cn(-c3ccc(F)cc3)c3cc(Cl)ccc23)CC1 | 29 nM | 1.3 nM | 7.57 | 
5 | Cc1c(C2=CCN(CCN3CCNC3=O)CC2)c2ccccc2n1-c1ccc(F)cc1 | 23 nM | 1.1 nM | 6.80 | 
6 | O=C1NCCN1CCN1CCC(c2cn(-c3ccc(F)cc3)c3cc(Cl)ccc23)CC1 | 9.6 nM | 1.4 nM | 7.25 | 
7 | O=C1NCCN1CCN1CCC(c2cn(-c3ccc(F)cc3)c3ccc(Cl)cc23)CC1 [SERTINDOLE] | 3.4 nM |  |  | ED50 [13]: 7.5 µmol/kg; ED50 [14]: 5.9 µmol/kg; ED50 [15]: 0.035 µmol/kg; ED50 [16]: 0.03 µmol/kg; ED50 [17]: 0.039 µmol/kg; ED50 [18]: 3.7 µmol/kg

The next lines start with results.

Row | IC50 [1] | IC50 [8] | pIC50 [9] | SMILES | further results
8 | 70 nM | 1.5 nM |  | CC(C)N1CCN(CCN2CCC(c3cn(-c4ccc(F)cc4)c4cc(Cl)ccc34)CC2)C1=O | ED50 [2]: 2 µmol/kg; ED50 [3]: 2.3 µmol/kg; ED50 [4]: 0.11 µmol/kg; ED50 [5]: 0.052 µmol/kg; ED50 [6]: 0.055 µmol/kg; ED50 [7]: > 17 µmol/kg
9 | 120 nM | 2 nM |  | Cc1ccc2c(C3CCN(CCN4CCN(C(C)C)C4=O)CC3)cn(-c3ccccc3)c2c1 | ED50 [2]: > 11 µmol/kg; ED50 [3]: > 11 µmol/kg; ED50 [10]: 0.032 µmol/kg; ED50 [11]: 0.056 µmol/kg; ED50 [7]: > 22 µmol/kg; ED50 [12]: 0.014 µmol/kg
10 |  | 150 nM |  | Cc1ccc2c(C3CCN(CCN4CCN(C(C)C)C4=O)CC3)cn(-c3cccc(C(F)(F)F)c3)c2c1 | 
11 | 370 nM | 2.5 nM |  | Cc1ccc2c(C3CCN(CCN4CCN(C(C)C)C4=O)CC3)cn(-c3ccccc3F)c2c1 | 
12 | 670 nM | 11 nM |  | Cc1ccc2c(C3CCN(CCN4CCN(C(C)C)C4=O)CC3)cn(-c3cccc(F)c3)c2c1 | 
13 | 13 nM | 1.3 nM | 7.55 | CC(C)N1CCN(CCN2CCC(c3cn(-c4ccc(F)cc4)c4cc(F)ccc34)CC2)C1=O | 
